# Published values gathered from unrelated publications.
# Each line is one published result; the experiments were not run side by side.
# Organism: Trypanosoma brucei
# Read-out: parasite growth
Structure (SMILES),assay,system,conditions,EC50 [µM]
Cc1cc(C)c(C#N)c(SCC(=O)c2ccccc2C)n1,resazurin,,,25.8
O=C(N/N=C/c1ccc([N+](=O)[O-])o1)c1cn(Cc2ccccc2)c2ccccc2c1=O,resazurin,,72 h,0.57
CCCCCC(=O)NC(Cc1ccc(NC(=O)OC(C)(C)C)cc1)C(=O)NC(Cc1ccc(NC(=O)OC(C)(C)C)cc1)C(=O)NC(CC(C)C)C(=O)C1(C)CO1 (stereo not drawn),SYBR Green,,72 h,0.465
O=c1c(O[C@@H]2O[C@H](CO)[C@H](O)[C@H](O)[C@H]2O)c(-c2ccc(O)c(O)c2)oc2cc(O)cc(O)c12,resazurin,,48 h,50
Cc1ccc(Cn2cc(C(=O)N/N=C/c3ccc([N+](=O)[O-])s3)c(=O)c3cc(Cl)c(Cl)cc32)cc1,resazurin,,72 h,> 4
COc1ccc(C(=O)CSc2nc(C)cc(C)c2C#N)cc1,resazurin,,,> 64
N=C(N)c1ccc(OCCCCCOc2ccc(C(=N)N)cc2)cc1,SYBR Green,RHODESIENSE,,0.027
COc1cc(C)c(C#N)c(SCC(=O)c2ccccc2)n1,resazurin,RHODESIENSE,,32.9
CCCCCC(=O)NC(Cc1ccc(N)cc1)C(=O)NC(Cc1ccc(N)cc1)C(=O)NC(CC(C)C)C(=O)C1(C)CO1 (stereo not drawn),SYBR Green,,72 h,< 0.5
COc1cccc(C(=O)C[S+]([O-])c2nc(C)cc(C)c2C#N)c1 (stereo not drawn),resazurin,,,25.4
C[C@@H]1C/C=C/C=C/C=C/C=C/[C@H](O[C@@H]2O[C@H](C)[C@@H](O)[C@H](N)[C@@H]2O)C[C@@H]2O[C@](O)(C[C@@H](O)C[C@H]3O[C@@H]3/C=C/C(=O)O1)C[C@H](O)[C@H]2C(=O)O,resazurin,,48 h,12
Cc1ccc(Cn2cc(C(=O)N/N=C/c3ccc([N+](=O)[O-])s3)c(=O)c3cc(Br)ccc32)cc1,resazurin,,72 h,0.14
